Legend:
Rattus norvegicus [1] = assay: Antihypertensive activity in renal hypertensive rats 4 hr after oral administration (10 mg/Kg); type: functional
Procedure, shortened: (§1)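 Renal hypertensive rats (5 or 10 per group), 10 mg/kg given orally. Systolic pressure measured indirectly by tail occluding cuff with pulse sensor, once before dosing as control and again at 1, 2, 4, 6 and 8 h. Values are changes in mean systolic pressure from control (mmHg). Significance of control vs posttreatment assessed by Wilcoxon's signed rank test (p < 0.05).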

Rattus norvegicus [2] = assay: Antihypertensive activity in renal hypertensive rats 2 hr after oral administration (10 mg/Kg); type: functional; procedure, shortened: as §1
Rattus norvegicus [3] = assay: Antihypertensive activity in renal hypertensive rats 6 hr after oral administration (10 mg/Kg); type: functional; procedure, shortened: as §1
Rattus norvegicus [4] = assay: Antihypertensive activity in renal hypertensive rats 1 hr after oral administration (10 mg/Kg); type: functional; procedure, shortened: as §1
Felis catus [5] = assay: Change in blood pressure in normotensive anesthetized cat.; type: functional
Procedure, shortened: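 Normotensive cats of either sex (2-4 kg) anesthetized with α-chloralose (80 mg/kg iv). Trachea, femoral artery and jugular vein cannulated. Compound given iv at 10 mg/kg, with 1 mg/kg iv used in one case. Mean blood pressure recorded by pressure transducer before and 30 min after dosing, reported as decrease in mmHg.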

Felis catus [6] = assay: Control blood pressure in normotensive anesthetized cat at dose 10 mg/Kg iv
Rattus norvegicus [7] = assay: Antihypertensive activity in renal hypertensive rats 8 hr after oral administration (10 mg/Kg); type: functional; procedure, shortened: as §1

SMILES | BP (Rattus norvegicus [1]) [mmHg] | BP (Rattus norvegicus [2]) [mmHg] | BP (Rattus norvegicus [3]) [mmHg] | BP (Rattus norvegicus [4]) [mmHg] | BP (Felis catus [5]) [mmHg] | control BP (Felis catus [6]) [mmHg] | BP (Rattus norvegicus [7]) [mmHg]
COC(=O)C(CN)c1c[nH]c2ccc(O)cc12.Cl (stereo not drawn) | 4 | 1 | 0 | 7 | -85 | 135 | 7
COC(=O)C(CN)c1c(C)[nH]c2ccc(OC)cc12.Cl (stereo not drawn) | -8 | -2 | -8 | 2 | 1 | 164 | -3
CCOC(=O)CC(c1nnn[nH]1)c1c[nH]c2ccccc12 (stereo not drawn) | -27 | -22 | -22 | -4 | 2 | 168 | -7
COc1ccc2[nH]cc(C(CN)C(=O)OC(C)C)c2c1.Cl (stereo not drawn) | 13 | -1 | 7 | 7 | -48 | 181 | 13
COC(=O)C(CN)c1c[nH]c2ccccc12.Cl (stereo not drawn) | -9 | -9 | -6 | -7 | -53 | 156 | -7
COC(=O)C(CN)c1c[nH]c2cc(Cl)ccc12.Cl (stereo not drawn) | -17 | -23 | -15 | -14 | -7 | 140 | -7
CCOC(=O)C(C)(N)Cc1c[nH]c2ccc(O)cc12 (stereo not drawn) | 14 | -7 | 22 | -2 | 9 | 142 | 6
NCC(CC(=O)O)c1c[nH]c2ccccc12 (stereo not drawn) | -3 | -3 | -14 | -11 | -11 | 152 | 1
CCOC(=O)CC(c1nnn[nH]1)c1c[nH]c2ccc(OC)cc12 (stereo not drawn) | -25 | -21 | -16 | -16 | -11 | 136 | -11
NC(Cc1c[nH]c2ccc(O)cc12)C(=O)O (stereo not drawn) | 0 | -5 | 6 | -9 | -24 | 162 | -1
COC(=O)CC(CN)c1c[nH]c2ccccc12 (stereo not drawn) | 2 | -11 | -7 | -1 | -4 | 184 | -1
COC(=O)C(CN)c1cn(C)c2ccc(OC)cc12.Cl (stereo not drawn) | 3 | -6 | 1 | -5 | 20 | 165 | 7
CCOC(=O)CC(c1nnn[nH]1)c1c[nH]c2cc(Cl)ccc12 (stereo not drawn) | -4 | 2 | -17 | -5 | -20 | 175 | -11
NCC(C(=O)O)c1c[nH]c2ccccc12 (stereo not drawn) | -10 | -8 | -13 | -6 | -10 | 153 | -8
